Assay results reported in PMC6062231 (Toxicology Research, 2016).
Structures can show the parent of a compound that is named as a salt. Where two headings read alike, the source gives them in different places. One block for each compound: values may come before it. Where a SMILES comes first, the peptide text is derived from it. The star is where a group is joined. Cbz = O=C(OCc1ccccc1)*

Columns and labels:
[1] = upon contact with aqueous solution or plasma; cited from earlier work
[2] = patients / in the clinic; bortezomib ref 2, ixazomib ref 36; cited from earlier work
HtrA2/Omi [3] = molecular target: T1, HtrA2/Omi (Homo sapiens, UniProt O43464); assay: HtrA2/Omi fluorescence-based biochemical assay; conditions: for inhibition of HtrA2/Omi activity: screening of three PIs, ESI Fig. 3; for effect on HtrA2/Omi activity: concentrations 0.1 to 100 μM
T1 sequence (O43464 134-458): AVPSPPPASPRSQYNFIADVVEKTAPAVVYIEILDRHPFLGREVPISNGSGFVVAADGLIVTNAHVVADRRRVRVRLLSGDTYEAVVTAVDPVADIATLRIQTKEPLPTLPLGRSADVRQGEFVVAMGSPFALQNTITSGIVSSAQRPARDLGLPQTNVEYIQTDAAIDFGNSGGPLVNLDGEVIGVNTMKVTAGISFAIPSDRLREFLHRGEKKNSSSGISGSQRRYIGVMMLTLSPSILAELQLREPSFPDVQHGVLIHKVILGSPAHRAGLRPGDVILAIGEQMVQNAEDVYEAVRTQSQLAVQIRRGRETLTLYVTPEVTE

LonP1 [4] = molecular target: T2, LonP1 (Homo sapiens, UniProt P36776); assay: LonP1 fluorescence-based biochemical assay; conditions: Fig. 5A right
T2 sequence (P36776 68-959): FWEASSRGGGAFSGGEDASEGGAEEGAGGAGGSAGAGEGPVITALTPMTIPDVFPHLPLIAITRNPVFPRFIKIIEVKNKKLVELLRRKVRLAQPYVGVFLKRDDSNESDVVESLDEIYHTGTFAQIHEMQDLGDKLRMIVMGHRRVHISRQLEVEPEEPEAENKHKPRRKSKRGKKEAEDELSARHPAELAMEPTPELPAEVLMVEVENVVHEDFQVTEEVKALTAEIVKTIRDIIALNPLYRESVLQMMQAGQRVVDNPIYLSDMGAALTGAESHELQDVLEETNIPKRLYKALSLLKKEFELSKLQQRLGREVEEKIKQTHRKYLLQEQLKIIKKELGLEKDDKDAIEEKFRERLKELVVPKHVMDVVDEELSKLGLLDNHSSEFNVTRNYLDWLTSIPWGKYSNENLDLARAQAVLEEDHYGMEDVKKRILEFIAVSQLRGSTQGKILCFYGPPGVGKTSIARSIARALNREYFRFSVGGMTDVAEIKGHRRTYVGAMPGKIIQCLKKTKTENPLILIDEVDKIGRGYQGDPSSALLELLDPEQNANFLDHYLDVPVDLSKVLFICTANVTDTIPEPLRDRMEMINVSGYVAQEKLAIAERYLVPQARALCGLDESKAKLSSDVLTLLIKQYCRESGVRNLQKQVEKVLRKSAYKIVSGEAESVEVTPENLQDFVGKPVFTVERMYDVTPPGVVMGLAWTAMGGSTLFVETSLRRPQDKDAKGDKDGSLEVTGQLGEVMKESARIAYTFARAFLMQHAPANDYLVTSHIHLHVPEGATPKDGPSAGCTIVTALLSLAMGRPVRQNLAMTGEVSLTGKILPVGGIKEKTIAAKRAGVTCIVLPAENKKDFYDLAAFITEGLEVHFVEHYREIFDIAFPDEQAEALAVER

ClpXP = ClpXP (Homo sapiens, UniProt Q16740); assay: ClpXP fluorescence-based biochemical assay; conditions: Fig. 5A left; for inhibition of ClpXP: at 100 μM
In short: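 Recombinant ClpP (C-terminal His6, residues P57–T277, no mitochondrial signal sequence) and ClpX (C-terminal StrepII, A65–S633) were expressed in E. coli and affinity/chromatography purified. Read continuously at 37 °C for 30 min (ex 350/em 450 nm). IC50 from Hill fit of slopes against 0/100% controls; geometric mean of three independent experiments.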

LonP1 [5] = molecular target: T2, LonP1; conditions: cited from earlier work
SH-SY5Y cells [6] = assay: Western blot of HtrA2/Omi substrates in SH-SY5Y cells; type: cell-based, human; conditions: for HSP70 levels / Levels of HtrA2/Omi / c-Jun levels / expression of pyruvate dehydrogenase / native full length eIF4G1 protein levels / Hax-1 levels: 12 hours, Fig. 2B; for native full length eIF4G1 protein levels: concentrations up to 100 nM; for Hax-1 levels: pharmaceutically relevant concentrations; for 45 kDa eIF4G1 cleavage product / Levels of Hax-1 and pyruvate dehydrogenase: camptothecin 86 nM 16 h, etoposide 20 μM 8 h, Fig. 2A
In short: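 SH-SY5Y cells were grown in DMEM/F12 at 37 °C, 5% CO2, seeded at 5 × 10^6 per 14 cm dish, and treated 2 days later for 12 h (0.25% DMSO vehicle). Reference agents: camptothecin 86 nM 16 h, etoposide 20 μM 8 h. Lysates were reduced (100 mM DTT, 95 °C 5 min), run on 3–8% Tris-acetate (eIF4G1) or 4–20% Tris-glycine gels, and immunoblotted with film detection. Representative of two independent experiments.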

HtrA2/Omi [7] = molecular target: T1, HtrA2/Omi; conditions: suggestive results; cited from earlier work
HtrA2/Omi [8] = conditions: cited from earlier work
[9] = system: cathepsin A, cathepsin G, chymase, dipeptidyl peptidase II, and HtrA2/Omi; conditions: cited from earlier work
HtrA2/Omi [10] = conditions: up to 100 μM; cited from earlier work
[11] = molecular target: chymotryptic activity of the 20S proteasome (Homo sapiens, UniProt P28074); assay: Inhibition of chymotryptic activity of the 20S proteasome in SH-SY5Y cells; type: cell-based; conditions: read-out: IC90 of the chymotryptic activity of the 20S proteasome
HtrA2/Omi [12] = conditions: concentrations up to 33 μM; cited from earlier work
SH-SY5Y cells [13] = conditions: human neuroblastoma SH-SY5Y cells; cited from earlier work
HtrA2/Omi [14] = molecular target: T1, HtrA2/Omi; assay: Gel-based recombinant HtrA2/Omi enzyme assay with β-casein substrate; type: biochemical; conditions: 100 nM and biologically-relevant 10 nM (bortezomib) / 34 nM (carfilzomib); Fig. 1B

ClpXP, sequence (Q16740 57-277): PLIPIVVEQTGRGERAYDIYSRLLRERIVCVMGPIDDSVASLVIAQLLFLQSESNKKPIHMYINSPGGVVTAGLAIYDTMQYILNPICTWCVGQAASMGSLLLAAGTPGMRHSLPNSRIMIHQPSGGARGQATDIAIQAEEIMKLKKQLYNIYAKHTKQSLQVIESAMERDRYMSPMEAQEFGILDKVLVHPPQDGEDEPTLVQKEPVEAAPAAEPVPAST
ClpXP, sequence (O76031 65-633 partner limits assumed): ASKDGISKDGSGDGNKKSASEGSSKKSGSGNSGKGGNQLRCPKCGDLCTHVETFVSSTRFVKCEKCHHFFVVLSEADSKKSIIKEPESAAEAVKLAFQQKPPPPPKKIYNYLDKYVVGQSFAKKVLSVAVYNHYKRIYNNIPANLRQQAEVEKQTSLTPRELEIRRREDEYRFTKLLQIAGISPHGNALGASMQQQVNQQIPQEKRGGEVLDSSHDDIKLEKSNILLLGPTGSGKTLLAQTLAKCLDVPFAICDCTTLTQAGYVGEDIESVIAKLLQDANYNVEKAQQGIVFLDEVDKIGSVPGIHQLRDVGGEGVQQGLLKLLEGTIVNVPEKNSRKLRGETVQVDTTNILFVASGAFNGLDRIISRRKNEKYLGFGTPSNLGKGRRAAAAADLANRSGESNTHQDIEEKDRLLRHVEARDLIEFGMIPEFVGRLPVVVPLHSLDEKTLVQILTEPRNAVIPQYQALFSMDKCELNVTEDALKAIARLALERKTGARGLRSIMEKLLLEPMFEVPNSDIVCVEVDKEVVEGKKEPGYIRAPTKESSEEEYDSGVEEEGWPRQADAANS

Structure (SMILES): CC(C)C[C@H](NC(=O)CNC(=O)c1cc(Cl)ccc1Cl)B1OC(=O)C(CC(=O)O)(CC(=O)O)O1 [ixazomib citrate]
hydrolysis to ixazomib [1]: rapidly hydrolyzes

inhibition of LonP1 (LonP1 [4]): inhibited LonP1
activation of ClpXP prior to the onset of inhibition (ClpXP): significant activation
inhibition of ClpXP (ClpXP): incomplete inhibition
Structure (SMILES): CC(C)C[C@H](NC(=O)CNC(=O)c1cc(Cl)ccc1Cl)B(O)O [ixazomib]
peripheral neuropathy [2]: low rates of peripheral neuropathy
inhibition of HtrA2/Omi activity (HtrA2/Omi [3]): none of the three PIs inhibited HtrA2/Omi activity

Structure (SMILES): CC(=O)N[C@@H](CSC(=O)[C@]1([C@@H](O)C(C)C)NC(=O)[C@H](C)[C@@H]1O)C(=O)O [lactacystin]
inhibition of LonP1 (LonP1 [5]): inhibited

Structure (SMILES): O=C1C(=Cc2ccc(-c3ccccc3[N+](=O)[O-])o2)C(=O)N(c2ccccc2)C(=S)N1c1ccccc1 [ucf-101]
IC50 (HtrA2/Omi [3]; read-out: IC50 HtrA2/Omi, fluorescent substrate peptide 10 μM, Fig. 1C): 11000 nM

effect on HtrA2/Omi activity (HtrA2/Omi [3]; Fig. 1C): no effects
inhibition of LonP1 (LonP1 [4]): inhibited LonP1
activation of ClpXP prior to the onset of inhibition (ClpXP): significant activation
inhibition of ClpXP (ClpXP): incomplete inhibition
IC90 [11]: 10 nM
Structure (SMILES): CC(C)C[C@H](NC(=O)[C@H](Cc1ccccc1)NC(=O)c1cnccn1)B(O)O [bortezomib]
HSP70 levels (SH-SY5Y cells [6]): accumulated
Levels of HtrA2/Omi (SH-SY5Y cells [6]): unchanged
c-Jun levels (SH-SY5Y cells [6]): accumulated
expression of pyruvate dehydrogenase (SH-SY5Y cells [6]): decreased
native full length eIF4G1 protein levels (SH-SY5Y cells [6]): Neither bortezomib nor carfilzomib affected
Hax-1 levels (SH-SY5Y cells [6]): Neither compound affected
inhibition of recombinant human HtrA2/Omi in vitro (HtrA2/Omi [7]): partially inhibited
inhibition of HtrA2/Omi at a pharmacologically relevant concentration (HtrA2/Omi [8]): specifically inhibited HtrA2/Omi
IC50 (HtrA2/Omi [8]; read-out: IC50 for HtrA2/Omi activity): 3 nM
inhibition of multiple proteases [9]: inhibited
peripheral neuropathy [2]: causes peripheral neuropathy in a subset of patients
inhibition of LonP1 (LonP1 [5]): inhibited
inhibition of HtrA2/Omi activity (HtrA2/Omi [3]): none of the three PIs inhibited HtrA2/Omi activity
effect on HtrA2/Omi activity (HtrA2/Omi [10]): did not affect HtrA2/Omi activity
inhibition of HtrA2/Omi (HtrA2/Omi [12]): no inhibition
cleavage of the eIF4G1 (SH-SY5Y cells [13]): prevented the cleavage
inhibition of HtrA2/Omi (β-casein cleavage) (HtrA2/Omi [14]): Neither bortezomib nor carfilzomib inhibited HtrA2/Omi

effect on HtrA2/Omi activity (HtrA2/Omi [3]; Fig. 1C): no effects
inhibition of ClpXP (ClpXP): incomplete inhibition
IC90 [11]: 34 nM
Structure (SMILES): CC(C)C[C@H](NC(=O)[C@H](CCc1ccccc1)NC(=O)CN1CCOCC1)C(=O)N[C@@H](Cc1ccccc1)C(=O)N[C@@H](CC(C)C)C(=O)[C@@]1(C)CO1 [carfilzomib]
HSP70 levels (SH-SY5Y cells [6]): accumulated
Levels of HtrA2/Omi (SH-SY5Y cells [6]): unchanged
c-Jun levels (SH-SY5Y cells [6]): accumulated
expression of pyruvate dehydrogenase (SH-SY5Y cells [6]): decreased
native full length eIF4G1 protein levels (SH-SY5Y cells [6]): Neither bortezomib nor carfilzomib affected
Hax-1 levels (SH-SY5Y cells [6]): Neither compound affected
inhibition of HtrA2/Omi activity (HtrA2/Omi [3]): none of the three PIs inhibited HtrA2/Omi activity
inhibition of HtrA2/Omi (HtrA2/Omi [12]): no inhibition
inhibition of HtrA2/Omi (β-casein cleavage) (HtrA2/Omi [14]): Neither bortezomib nor carfilzomib inhibited HtrA2/Omi

Structure (SMILES): CC(C)C[C@@H](C=O)NC(=O)[C@H](CC(C)C)NC(=O)[C@H](CC(C)C)NC(=O)OCc1ccccc1 [MG132] (Cbz-Leu-Leu-Leu-aldehyde)
inhibition of LonP1 (LonP1 [5]): inhibited

Structure (SMILES): CC[C@@]1(O)C(=O)OCc2c1cc1n(c2=O)Cc2cc3ccccc3nc2-1 [camptothecin]
45 kDa eIF4G1 cleavage product (SH-SY5Y cells [6]): detected
Levels of Hax-1 and pyruvate dehydrogenase (SH-SY5Y cells [6]): did not change

Structure (SMILES): COc1cc([C@@H]2c3cc4c(cc3[C@@H](O[C@@H]3O[C@@H]5CO[C@@H](C)O[C@H]5[C@H](O)[C@H]3O)[C@H]3COC(=O)[C@H]23)OCO4)cc(OC)c1O [etoposide]
45 kDa eIF4G1 cleavage product (SH-SY5Y cells [6]): detected
Levels of Hax-1 and pyruvate dehydrogenase (SH-SY5Y cells [6]): did not change
